This sample holds only a part of the variants without activity.
B1: tRNA (parent)
chain: GUUCCGUUGGCGUAAUGGUAACGCGUCUCCCUCCUAAGGAGAAGACUGCGGGUUCGAGUCCCGUACGGAACG

Variants of: B1
Experiment: yeast fitness relative to wild type (ratio to wild type); higher = fitter; tRNA-Arg(CCU), competitive growth, 37 C, YPD
Outline: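 Start and end populations of a pooled competition were compared by 100-nucleotide paired-end sequencing of gene amplicons. The Saccharomyces cerevisiae strains carried tRNA-Arg(CCU) gene variants at the native genomic locus, synthesised with a 3% per-site mutation rate at 69 sites, and competed in YPD at 37°C for 24 hours in six parallel replicates. Darwinian fitness relative to wild type was based on the change in genotype frequencies. Genotypes required ≥ 100 starting reads, and estimates < 0.5 were set to 0.5.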

| Variant | yeast fitness |
| --- | --- |
| A20C C27U A36G A65G G67A | 0.542 |
| A20C C27U A45U | 0.636 |
| A20C C27U C34G | 0.581 |
| A20C C27U C62U | 0.731 |
| A20C C27U U59G | 0.582 |
| A20C C29A G51C | ≤ 0.5 |
| A20C C29G | 0.609 |
| A20C C29G A57U | ≤ 0.5 |
| A20C C29G A57U A70C | ≤ 0.5 |
| A20C C29G A69C | 0.539 |
| A20C C29G C31U A57U | ≤ 0.5 |
| A20C C29G U35C | ≤ 0.5 |
| A20C C29U A37G | 0.753 |
| A20C C29U A37G A69U | 0.526 |
| A20C C29U C31G C61G | ≤ 0.5 |
| A20C C29U C31G U32A C33A U53C | ≤ 0.5 |
| A20C C29U C34A C46A G50A A57U C66U | ≤ 0.5 |
| A20C C29U C34A C46A G50A A57U G58A C66U | ≤ 0.5 |
| A20C C29U C49G G58A | ≤ 0.5 |
| A20C C29U G50C | ≤ 0.5 |
| A20C C29U U32A A70U | ≤ 0.5 |
| A20C C29U U54C | ≤ 0.5 |
| A20C C30A | 0.746 |
| A20C C30A A37G U59A | ≤ 0.5 |

| Variant | yeast fitness |
| --- | --- |
| A20C C30A A45U C60U | ≤ 0.5 |
| A20C C30A A57U | ≤ 0.5 |
| A20C C30A A70G | 0.588 |
| A20C C30A C33U C34G G38C C62A | ≤ 0.5 |
| A20C C30A C33U C34U C49A | 0.733 |
| A20C C30G C55A G67A | ≤ 0.5 |
| A20C C30G C60A | ≤ 0.5 |
| A20C C30G C62U | 0.554 |
| A20C C30G U35C C60A | ≤ 0.5 |
| A20C C30U C31U A45C A57U C66G | ≤ 0.5 |
| A20C C30U C33G A40G | 0.537 |
| A20C C30U C66U | ≤ 0.5 |
| A20C C31A A70U | ≤ 0.5 |
| A20C C31A C60U | ≤ 0.5 |
| A20C C31A G39C C49U | ≤ 0.5 |
| A20C C31G C61G A65G | ≤ 0.5 |
| A20C C31G G58C | 0.92 |
| A20C C31G U47C G58C | ≤ 0.5 |
| A20C C31U A40G G52C C62A A65G | ≤ 0.5 |
| A20C C31U A40G G52C G67C | ≤ 0.5 |
| A20C C31U A42U | 0.643 |
| A20C C31U G68C | 0.609 |
| A20C C31U U53A | ≤ 0.5 |
| A20C C33A A40C | 0.7 |

| Variant | yeast fitness |
| --- | --- |
| A20C C33A A65U | ≤ 0.5 |
| A20C C33A G41C C49G A70U | 0.575 |
| A20C C33A G48A C66U A70G | ≤ 0.5 |
| A20C C33G U59C | 0.685 |
| A20C C33U | 0.816 |
| A20C C33U A43C G48C | 0.525 |
| A20C C33U G38C | ≤ 0.5 |
| A20C C33U G41A | ≤ 0.5 |
| A20C C34A | 0.674 |
| A20C C34A A37G C46A G63C A69C | ≤ 0.5 |
| A20C C34A G50C C61U | ≤ 0.5 |
| A20C C34G A42G | 0.922 |
| A20C C34G A43C C62U G68C | ≤ 0.5 |
| A20C C34G A43C G56A C61U | 0.705 |
| A20C C34G G68C | ≤ 0.5 |
| A20C C34U A40G A57C G67C | ≤ 0.5 |
| A20C C34U C60A C66U | 0.605 |
| A20C C34U G52A C62U | ≤ 0.5 |
| A20C C34U U47G C60U C62G | ≤ 0.5 |
| A20C C46A C61U C66U | ≤ 0.5 |
| A20C C46A G68A | 0.875 |
| A20C C46U | 1.13 |
| A20C C46U G50A G67C A70U | ≤ 0.5 |
| A20C C49A | 0.575 |

| Variant | yeast fitness |
| --- | --- |
| A20C C49A U54A G58A C60A | 0.593 |
| A20C C49G C62U | ≤ 0.5 |
| A20C C49U A70G | 0.748 |
| A20C C55A | 0.699 |
| A20C C55G A65G | 0.53 |
| A20C C55U A70C | 0.612 |
| A20C C60G | 0.591 |
| A20C C60U | 0.742 |
| A20C C61A | 0.779 |
| A20C C61G | 0.747 |
| A20C C61G C62A | ≤ 0.5 |
| A20C C61U A69C A70C | ≤ 0.5 |
| A20C C62A | 0.831 |
| A20C C62G | 0.618 |
| A20C C62U | 0.923 |
| A20C C62U A65G | 0.593 |
| A20C C62U A70G | 0.733 |
| A20C C66A | 0.697 |
| A20C C66G | 0.766 |
| A20C C66U | 0.931 |
| A20C G23A | 0.788 |
| A20C G23A A43G C55G C60A | ≤ 0.5 |
| A20C G23A A70U | 0.551 |
| A20C G23A C30A A40U | ≤ 0.5 |

| Variant | yeast fitness |
| --- | --- |
| A20C G23A C55G | 0.593 |
| A20C G23A G50A C55G C60A | ≤ 0.5 |
| A20C G23C C27A | 0.574 |
| A20C G23C C27A U64A | ≤ 0.5 |
| A20C G23C C34A G67A | ≤ 0.5 |
| A20C G23U C60A | 0.676 |
| A20C G25A | 1.06 |
| A20C G25A A57G | 0.694 |
| A20C G25A C31G C33U C34U G41C A57G | ≤ 0.5 |
| A20C G25A G44A | 0.85 |
| A20C G25A G44C G68A | 0.523 |
| A20C G25A U28C G44A | 0.553 |
| A20C G25C | 0.783 |
| A20C G25C C29U | ≤ 0.5 |
| A20C G25C C31U A43G G51A G67A | 0.583 |
| A20C G25C G38C G56C G63C U64C | 0.524 |
| A20C G25C U35A A45U | ≤ 0.5 |
| A20C G38A | 0.707 |
| A20C G38A C49A G58C A65G G68A A69C | 0.589 |
| A20C G38A C55A C66U | ≤ 0.5 |
| A20C G38A G51C U64G | ≤ 0.5 |
| A20C G38C | 0.639 |
| A20C G38C A70C | ≤ 0.5 |
| A20C G38C G63A A70C | ≤ 0.5 |

| Variant | yeast fitness |
| --- | --- |
| A20C G39A | 0.84 |
| A20C G39A U54A | 0.599 |
| A20C G39C A70U | 0.521 |
| A20C G39C C61U | ≤ 0.5 |
| A20C G41C A42C G56A U64C A70U | ≤ 0.5 |
| A20C G44C | 0.688 |
| A20C G48C | 0.889 |
| A20C G48C A57G | 0.545 |
| A20C G48C C66U | 0.73 |
| A20C G48C G67A | 0.638 |
| A20C G50A | 0.861 |
| A20C G50A C62U | 1.13 |
| A20C G50A G68A | ≤ 0.5 |
| A20C G51A | 0.815 |
| A20C G51C | 0.541 |
| A20C G52C C61G | ≤ 0.5 |
| A20C G52C U54A | ≤ 0.5 |
| A20C G56A A70G | 0.611 |
| A20C G56A A70U | 0.91 |
| A20C G56A C61U | 0.571 |
| A20C G56C | 0.625 |
| A20C G67A | 0.873 |
| A20C G67C | 0.654 |
| A20C G67C A70U | 0.761 |

| Variant | yeast fitness |
| --- | --- |
| A20C G68C | 0.689 |
| A20C G68U | 0.909 |
| A20C U26A C34G A36G C46G | ≤ 0.5 |
| A20C U26A C34G C46G | 0.595 |
| A20C U26C | 0.883 |
| A20C U26C C27U G67A | ≤ 0.5 |
| A20C U26G A36C G38U | ≤ 0.5 |
| A20C U26G A36C G38U A65U | ≤ 0.5 |
| A20C U26G A43U | ≤ 0.5 |
| A20C U28A C31G C55A G68C | ≤ 0.5 |
| A20C U28C | 0.929 |
| A20C U28C A36C | ≤ 0.5 |
| A20C U28C A65G | 0.661 |
| A20C U28C C30A G44C A45G C55A | ≤ 0.5 |
| A20C U28C G41A | 0.592 |
| A20C U28G C46A | 0.531 |
| A20C U28G U47C C66U | ≤ 0.5 |
| A20C U28G U47C G68C | ≤ 0.5 |
| A20C U32A | 0.719 |
| A20C U32A A37U | ≤ 0.5 |
| A20C U32A U64A A65U | 0.558 |
| A20C U32C | 0.985 |
| A20C U35G C46U | ≤ 0.5 |
